As a reminder, the inhibition in vivo is the percentage by which the read-out fell short of the control.

Data set [1] has as its system Canis familiaris. The data set can be described thus: Inhibition of gastrin tetrapeptide-induced gastric secretion in beagle dog at 16 mg/kg administered directly into stomach via gastric cannula measured after 2 hrs of stimulation. It counts as functional. Conditions: Canis lupus familiaris. Put shortly: (§1)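 Conscious female beagles (5-9 kg) with chronic gastric fistula. Dose in 50 mL 1% methylcellulose was put into the stomach via the cannula 1 h before gastrin tetrapeptide 64 µg/kg sc (from 640 µg/mL in 30% Me2SO); controls got vehicle. Juice was collected for 2 h. Volume was measured, titratable acid obtained by titration to pH 7 with 0.01 N NaOH, and total acid taken as volume × concentration.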

Data set [2] concerns Canis familiaris. Briefly: Toxicity in beagle dog assessed as emesis administered directly into stomach via gastric cannula. The class given is organism-based, Canis lupus familiaris. Conditions: in vivo, other.
Data set [3] deals with Canis familiaris. Briefly: Toxicity in beagle dog assessed as tachycardia administered directly into stomach via gastric cannula. The class given is organism-based, Canis lupus familiaris. Particulars: in vivo, other.
In data set [4] the test system is Canis familiaris. The data set can be described thus: Toxicity in beagle dog assessed as gastric bleeding administered directly into stomach via gastric cannula. The class given is organism-based, Canis lupus familiaris. Conditions: in vivo, other.
Data set [5] is described as follows: Dissociation constant, apparent pKa of the compound in 20% EtOH/H2O. The class given is physicochemical. Particulars: read-out: Apparent_pKa. Put shortly: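 Potentiometric titration in 20% EtOH–H2O with a glass-calomel electrode. Sample was titrated directly with 0.5 N NaOH, or dissolved with excess NaOH and back-titrated with 0.5 N HCl. pKa was read as the pH at the half-neutralization point of the curve.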

Data set [6] has as its system Canis familiaris. Briefly: Inhibition of gastrin tetrapeptide-induced gastric secretion in beagle dog assessed as volume at 16 mg/kg administered directly into stomach via gastric cannula measured after 2 hrs of stimulation. The class given is functional. Conditions: Canis lupus familiaris. Put shortly:
as §1

Data set [7] relates to Canis familiaris. The data set can be described thus: Inhibition of gastrin tetrapeptide-induced gastric secretion in beagle dog assessed as titratable acid at 16 mg/kg administered directly into stomach via gastric cannula measured after 2 hrs of stimulation. The class given is functional. Conditions: Canis lupus familiaris. Put shortly: as §1
Data set [8] deals with Canis familiaris. The data set can be described thus: Inhibition of gastrin tetrapeptide-induced gastric secretion in beagle dog assessed as total acid output at 16 mg/kg administered directly into stomach via gastric cannula measured after 2 hrs of stimulation. Conditions: Canis lupus familiaris. The class given is functional. Put shortly: as §1
Data set [9] has as its system Canis familiaris. Briefly: Inhibition of gastrin tetrapeptide-induced gastric secretion in beagle dog assessed as volume at 32 mg/kg administered directly into stomach via gastric cannula measured after 2 hrs of stimulation. It counts as functional. Particulars: Canis lupus familiaris. Put shortly: as §1
The subject of data set [10] is Canis familiaris. The data set can be described thus: Inhibition of gastrin tetrapeptide-induced gastric secretion in beagle dog assessed as titratable acid at 32 mg/kg administered directly into stomach via gastric cannula measured after 2 hrs of stimulation. Conditions: Canis lupus familiaris. The class given is functional. Put shortly:
as §1

Data set [11] relates to Canis familiaris. Briefly: Inhibition of gastrin tetrapeptide-induced gastric secretion in beagle dog assessed as total acid output at 32 mg/kg administered directly into stomach via gastric cannula measured after 2 hrs of stimulation. It counts as functional. Conditions: Canis lupus familiaris. Put shortly:
as §1

As for `N=C(CSCc1ccccc1)NC[C@@H]1C[C@H]2CC[C@H]1C2` (relative stereo; 51), the inhibition in vivo at 16 mg/kg in the data set on Canis familiaris [1] stood at 19%. In addition, the Activity result with Canis familiaris [2], in the data set on Canis familiaris [3] and with Canis familiaris [4] was “Toxic” throughout. Further, the pKa in data set [5] is 11.

Consider `CNC(=S)NCCSCc1[nH]cnc1C` [METIAMIDE], for which the inhibition in vivo at 16 mg/kg with Canis familiaris [6] came out at 65%; in the data set on Canis familiaris [7], 91%; in the data set with Canis familiaris [8], 64%. Further, the inhibition in vivo at 32 mg/kg with Canis familiaris [9] was 83%; in the data set on Canis familiaris [10], 70%; with Canis familiaris [11], 90%.
